Test results as given in ChEMBL document CHEMBL1129565, “Selective inhibitors of monoamine oxidase. 3. Structure-activity relationship of tricyclics bearing imidazoline, oxadiazole, or tetrazole groups” (J Med Chem, 1996).

Experiments:
[1] = target: T1, Amine oxidase [flavin-containing] B (Rattus norvegicus, UniProt P19643); test: Inhibitory activity against rat brain mitochondrial Monoamine oxidase B; NS=not significant at 0.001 uM
T1 sequence (P19643 whole entry): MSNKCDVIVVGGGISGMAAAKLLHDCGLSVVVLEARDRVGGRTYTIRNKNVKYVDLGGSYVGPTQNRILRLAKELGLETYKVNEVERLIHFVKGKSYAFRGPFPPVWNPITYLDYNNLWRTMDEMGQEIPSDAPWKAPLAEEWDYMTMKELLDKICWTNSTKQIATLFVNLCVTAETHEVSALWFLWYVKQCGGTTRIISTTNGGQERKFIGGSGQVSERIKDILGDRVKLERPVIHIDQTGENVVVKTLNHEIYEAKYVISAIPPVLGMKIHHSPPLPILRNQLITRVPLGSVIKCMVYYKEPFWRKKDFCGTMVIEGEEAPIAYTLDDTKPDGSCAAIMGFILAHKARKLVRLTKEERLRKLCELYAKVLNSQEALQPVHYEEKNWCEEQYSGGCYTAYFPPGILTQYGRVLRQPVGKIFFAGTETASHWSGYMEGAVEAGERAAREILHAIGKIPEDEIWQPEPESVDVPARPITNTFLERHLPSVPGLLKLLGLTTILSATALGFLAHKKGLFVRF
Outline: (§1)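 Rat brain mitochondrial MAO extract preincubated with inhibitor 15 min at 37 °C in 50 mM potassium phosphate pH 7.4. [14C]phenethylamine added at 10 μM final, then 20 min incubation. Pargyline 2 mM blanks. Stopped with HCl, products extracted into ethyl acetate/toluene and counted radiometrically. Triplicates; IC50 from mean % inhibition vs log concentration.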

[2] = target: T2, Amine oxidase [flavin-containing] A (Rattus norvegicus, UniProt P21396); test: Inhibition of the enzyme Monoamine oxidase A which was not completely reverserved after 24 hr of dialysis
T2 sequence (P21396 whole entry): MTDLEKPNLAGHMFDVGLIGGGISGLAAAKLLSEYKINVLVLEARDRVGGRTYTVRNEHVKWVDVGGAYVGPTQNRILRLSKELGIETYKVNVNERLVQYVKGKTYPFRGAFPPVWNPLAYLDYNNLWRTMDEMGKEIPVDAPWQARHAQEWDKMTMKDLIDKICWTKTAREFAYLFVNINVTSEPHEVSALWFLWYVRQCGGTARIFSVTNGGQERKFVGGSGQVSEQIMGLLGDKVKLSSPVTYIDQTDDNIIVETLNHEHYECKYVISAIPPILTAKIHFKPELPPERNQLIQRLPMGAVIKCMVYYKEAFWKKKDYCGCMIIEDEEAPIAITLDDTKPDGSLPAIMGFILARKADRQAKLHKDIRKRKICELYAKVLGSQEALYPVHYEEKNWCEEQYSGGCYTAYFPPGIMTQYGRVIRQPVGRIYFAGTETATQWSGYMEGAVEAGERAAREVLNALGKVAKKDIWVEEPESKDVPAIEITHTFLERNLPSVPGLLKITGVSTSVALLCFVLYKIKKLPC
Outline: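 Reversibility: MAO extract preincubated with or without inhibitor 15 min at 37 °C, in duplicate, then dialysed 24 h at 4 °C with shaking against 0.1 M potassium phosphate pH 7.4, 5% sucrose, 1 mM dithiothreitol, buffer changed ca. 3 and 19 h. Undialysed portions held at 4 °C; both assayed together for MAO activity.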

[3] = target: T2, Amine oxidase [flavin-containing] A; test: Inhibitory concentration against rat brain mitochondrial monoamine oxidase A
Outline: (§2)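 Rat brain mitochondrial MAO extract preincubated with inhibitor 15 min at 37 °C in 50 mM potassium phosphate pH 7.4. [3H]serotonin added at 0.2 μM final, then 20 min incubation. Pargyline 2 mM blanks. Stopped with HCl, products extracted into ethyl acetate/toluene and counted radiometrically. Triplicates; IC50 from mean % inhibition vs log concentration.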

[4] = target: T1, Amine oxidase [flavin-containing] B; test: Inhibitory activity against rat brain mitochondrial Monoamine oxidase B at 0.0 uM; outline: as §1
[5] = target: T1, Amine oxidase [flavin-containing] B; test: Inhibitory activity against rat brain mitochondrial Monoamine oxidase B at 0.03 uM; outline: as §1
[6] = target: T1, Amine oxidase [flavin-containing] B; test: Inhibitory activity against rat brain mitochondrial Monoamine oxidase B;NS=not significant at 0.1 uM; outline: as §1
[7] = target: T2, Amine oxidase [flavin-containing] A; test: Inhibition of the enzyme Monoamine oxidase A which was not completely reverserved after 24 hr of dialysis after po administration to rat (brain); type: organism-based; conditions: in vivo
[8] = target: T2, Amine oxidase [flavin-containing] A; test: Inhibitory concentration against Monoamine oxidase A
Outline: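 Rat brain mitochondrial MAO extract was preincubated ± inhibitor 15 min at 37 °C in 50 mM potassium phosphate (pH 7.4), then given [3H]serotonin at 0.2 μM final for 20 min. Blanks contained 2 mM pargyline. Products went into ethyl acetate/toluene for scintillation counting. Triplicates per concentration; IC50 extrapolated from mean % inhibition vs log concentration plots.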

[9] = target: T1, Amine oxidase [flavin-containing] B; test: Inhibitory activity against Monoamine oxidase B at 1 uM; outline: as §1
[10] = target: T1, Amine oxidase [flavin-containing] B; test: Inhibitory activity against rat brain mitochondrial Monoamine oxidase B at 0.003 uM; outline: as §1
[11] = target: T1, Amine oxidase [flavin-containing] B; test: Inhibitory activity against rat brain mitochondrial Monoamine oxidase B; outline: as §1
[12] = target: T2, Amine oxidase [flavin-containing] A; test: Inhibitory concentration against rat brain mitochondrial Monoamine oxidase A at <5 uM; outline: as §2
[13] = target: T1, Amine oxidase [flavin-containing] B; test: Inhibitory activity against rat brain mitochondrial Monoamine oxidase B at 0.5 uM; outline: as §1
[14] = target: T2, Amine oxidase [flavin-containing] A; test: Inhibition of the enzyme Monoamine oxidase A which was not completely reverserved after 24 hr of dialysis after 25 mg/kg po administration *; type: organism-based; set-up: dose 25 mg/kg, route oral; conditions: in vivo
[15] = target: T1, Amine oxidase [flavin-containing] B; test: Inhibitory activity against rat brain mitochondrial Monoamine oxidase B; NS=not significant ta 1 uM; outline: as §1
[16] = target: T1, Amine oxidase [flavin-containing] B; test: Inhibitory activity against rat brain mitochondrial Monoamine oxidase B at 50 uM; outline: as §1
[17] = target: T1, Amine oxidase [flavin-containing] B; test: Inhibitory activity against rat brain mitochondrial Monoamine oxidase B at 0.2 uM; outline: as §1
[18] = target: T2, Amine oxidase [flavin-containing] A; test: Inhibition of the enzyme MAO A which was not completely reverserved after 24 hr of dialysis after po administration to rat (brain); type: organism-based; conditions: in vivo
[19] = target: T2, Amine oxidase [flavin-containing] A; test: Inhibitory concentration against rat brain mitochondrial Monoamine oxidase A (Expt 1); outline: as §2
[20] = target: T2, Amine oxidase [flavin-containing] A; test: Inhibitory activity against rat brain mitochondrial Monoamine oxidase A (Expt 2)
[21] = target: T1, Amine oxidase [flavin-containing] B; test: Inhibitory activity against rat brain mitochondrial Monoamine oxidase B 0.1(uM); outline: as §1
[22] = target: T2, Amine oxidase [flavin-containing] A; test: Inhibitory concentration against rat brain mitochondrial Monoamine oxidase A at 3 uM; outline: as §2
[23] = target: T1, Amine oxidase [flavin-containing] B; test: Inhibitory activity against rat brain mitochondrial Monoamine oxidase B at 3 uM; outline: as §1
[24] = target: T1, Amine oxidase [flavin-containing] B; test: Inhibitory activity against Monoamine oxidase B; NS=not significant at 0.001 uM
Outline: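 Rat brain mitochondrial MAO extract preincubated with or without inhibitor 15 min at 37 °C in 50 mM potassium phosphate, pH 7.4. [14C]phenethylamine was then added to 10 μM final and incubated 20 min. Blanks contained 2 mM pargyline. Products were extracted into ethyl acetate/toluene and counted by scintillation. Triplicates at each inhibitor concentration; mean percent inhibition.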

[25] = target: T2, Amine oxidase [flavin-containing] A; test: Inhibition of the enzyme Monoamine oxidase A which was not completely reverserved after 24 hr of dialysis after 20 mg/kg po administration; type: organism-based; set-up: dose 20 mg/kg, route oral; conditions: in vivo
[26] = target: T1, Amine oxidase [flavin-containing] B; test: Inhibitory activity against rat brain mitochondrial Monoamine oxidase B at 0.3 uM; outline: as §1
[27] = target: T2, Amine oxidase [flavin-containing] A; test: Inhibitory concentration against rat brain mitochondrial Monoamine oxidase A at <1 uM; outline: as §2
[28] = target: T1, Amine oxidase [flavin-containing] B; test: Inhibitory activity against rat brain mitochondrial Monoamine oxidase B at < 1 uM; outline: as §1
[29] = target: T1, Amine oxidase [flavin-containing] B; test: Inhibitory activity against rat brain mitochondrial Monoamine oxidase B; NS=not significant at 1 uM; outline: as §1
[30] = target: T2, Amine oxidase [flavin-containing] A; test: Ex vivo value for inhibition of MAO A of rats sacrificed 2 hr after po administration; type: organism-based
Outline: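 Rats dosed orally, killed 2 h later; brain MAO A inhibition then measured ex vivo.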

[31] = target: T2, Amine oxidase [flavin-containing] A; test: Inhibitory activity against Monoamine oxidase A at 1 uM; outline: as §2
[32] = target: T1, Amine oxidase [flavin-containing] B; test: Inhibitory activity against rat brain mitochondrial Monoamine oxidase B at 0.1 uM; outline: as §1
[33] = target: T2, Amine oxidase [flavin-containing] A; test: Inhibitory concentration against rat brain mitochondrial Monoamine oxidase A at 0.5 uM; outline: as §2
[34] = target: T2, Amine oxidase [flavin-containing] A; test: Inhibitory concentration against rat brain mitochondrial Monoamine oxidase A at 0.1 uM; outline: as §2
[35] = target: T1, Amine oxidase [flavin-containing] B; test: Inhibitory activity against rat brain mitochondrial Monoamine oxidase B at 10 uM; outline: as §1
[36] = target: T1, Amine oxidase [flavin-containing] B; test: Inhibitory activity against rat brain mitochondrial Monoamine oxidase B;NS=not significant at 1 uM; outline: as §1

Compound: Cc1ccc2c(c1)C(=O)c1ccc(-c3nnc(C)o3)cc1S2(=O)=O
- IC50 [1]: Not Active
- Reversible [2]: 10%
- IC50 [3]: 2 nM

Compound: CCCNc1ccc2c(c1)C(=O)c1ccc(C3=NCCN3)cc1S2(=O)=O
- Inhibition [4]: 4%
- Reversible [2]: 0%
- IC50 [3]: 20 nM

Compound: CN(C)c1ccc2c(c1)C(=O)c1ccc(C3=NCCN3)cc1S2(=O)=O
- inhibition at 0.03 µM [5]: 8%
- Reversible [2]: 21%
- IC50 [3]: 20 nM

Compound: CCN(C)c1ccc2c(c1)C(=O)c1ccc(C3=NCCN3)cc1S2(=O)=O
- IC50 [6]: Not Active
- Reversible [7]: 20%
- IC50 [3]: 40 nM

Compound: c1ccc2c(c1)Sc1ccc(C3=NCCN3)cc1S2
- IC50 [8]: 300 nM
- inhibition at 1 µM [9]: 31%

Compound: CCCOc1ccc2c(c1)C(=O)c1ccc(-c3nnn(C)n3)cc1S2(=O)=O
- Reversible [2]: 0%
- IC50 [3]: 2 nM
- inhibition at 0.003 µM [10]: -13%

Compound: O=C1c2ccccc2S(=O)(=O)c2cc(-c3ncc[nH]3)ccc21
- Inhibition [11]: 10%
- Inhibition [12]: 44%

Compound: COc1nc(-c2ccc3c(c2)S(=O)(=O)c2ccccc2C3=O)no1
- inhibition at 0.5 µM [13]: 23%
- IC50 [3]: 80 nM

Compound: Cc1nnc(-c2ccc3c(c2)S(=O)(=O)c2ccccc2C3=O)o1
- Reversible [14]: 33%
- IC50 [15]: Not Active
- IC50 [3]: 2 nM

Compound: Cn1nnc(-c2ccc3c(c2)S(=O)(=O)c2ccccc2O3)n1
- inhibition at 50 µM [16]: 10%
- IC50 [3]: 2 nM

Compound: O=C1c2cc(Cl)ccc2S(=O)(=O)c2cc(C3=NCCN3)ccc21
- inhibition at 0.2 µM [17]: 3%
- IC50 [3]: 70 nM
- Reversible [18]: 60%

Compound: CCCOc1ccc2c(c1)C(=O)c1ccc(C3=NCCN3)cc1S2(=O)=O
- IC50 [19]: 40 nM
- Reversible [2]: 2%
- IC50 [20]: 9 nM
- IC50 [6]: Not Active

Compound: O=C1c2cc(N3CCSCC3)ccc2S(=O)(=O)c2cc(C3=NCCN3)ccc21
- inhibition at 0.2 µM [17]: 10%
- IC50 [3]: 20 nM

Compound: O=S1(=O)c2cc(C3=NCCN3)ccc2Oc2ccc(C3=NCCN3)cc21
- % inhibition [21]: 5%

Compound: c1ccc2c(c1)[nH]c1cc(C3=NCCN3)ccc12
- inhibition at 3 µM [22]: 33%
- inhibition at 3 µM [23]: 38%

Compound: Cc1nnc(-c2ccc3c(c2)OOc2ccccc2C3=O)o1
- IC50 [8]: 2 nM
- Inhibition [24]: Not Active
- Reversible [25]: 12%

Compound: CCCc1ccc2c(c1)C(=O)c1ccc(C3=NCCN3)cc1S2(=O)=O
- inhibition at 0.3 µM [26]: 0%
- Reversible [2]: 2%
- IC50 [3]: 40 nM

Compound: CCOc1ccc2oc3cc(-c4nnn(CC)n4)ccc3c(=O)c2c1
- Inhibition [27]: 6%
- Inhibition [28]: 32%

Compound: CC(C)(C)c1ccc2c(c1)C(=O)c1ccc(C3=NCCN3)cc1S2(=O)=O
- IC50 [29]: Not Active
- Reversible [2]: 56%
- IC50 [3]: 800 nM

Compound: O=C1c2ccccc2S(=O)(=O)c2cc(C3=NCCN3)ccc21
- inhibition at 0.3 µM [26]: 3%
- Ki [30]: 80 nM
- IC50 [3]: 300 nM
- Reversible [18]: 100%

Compound: c1ccc2c(c1)cc(C1=NCCN1)c1ccccc12
- inhibition at 1 µM [31]: 30%

Compound: O=C1c2ccccc2S(=O)(=O)c2cc(-c3nnc(C(F)(F)F)o3)ccc21
- inhibition at 0.1 µM [32]: 7%
- inhibition at 0.5 µM [33]: 7%

Compound: Cn1nnnc1-c1ccc2c(c1)S(=O)(=O)c1ccccc1C2=O
- inhibition at 0.1 µM [32]: 1%
- inhibition at 0.1 µM [34]: 53%

Compound: CCCOc1ccc2c(c1)C(=O)c1ccc(C3=NCCN3C(C)=O)cc1S2(=O)=O
- inhibition at 0.1 µM [32]: 20%
- inhibition at 0.1 µM [34]: 16%

Compound: CCc1ccc2c(c1)C(=O)c1ccc(C3=NCCN3)cc1S2(=O)=O
- inhibition at 10 µM [35]: 27%
- Ki [30]: 4 nM
- IC50 [3]: 10 nM
- Reversible [18]: 11%

Compound: O=c1c2ccc(-c3nnn(CCO)n3)cc2oc2ccc(OCCO)cc12
- Inhibition [27]: 29%
- Inhibition [28]: 18%

Compound: O=C1c2cc(NCCO)ccc2S(=O)(=O)c2cc(C3=NCCN3)ccc21
- IC50 [36]: Not Active
- IC50 [3]: 40 nM
